Laboratory results from ChEMBL document CHEMBL1153775, “Synthesis, structure elucidation and antitumour activity of N-substituted amides of 3-(3-ethylthio-1,2,4-triazol-5-yl)propenoic acid” (Eur J Med Chem, 2009).

How the values were obtained:
T47D [1] = experiment: Cytotoxicity against human T47D cells assessed as growth inhibition at 0.03 mM after 48 hrs by spectrophotometer using BrdU labeling; type: functional; conditions: read-out: GI
T47D [2] = experiment: Cytotoxicity against human T47D cells assessed as growth inhibition at 0.17 mM after 48 hrs by spectrophotometer using BrdU labeling; type: functional; conditions: read-out: GI
Method in brief: (§1)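 Human breast carcinoma T47D cells were plated at 10⁴ cells per mL on microtiter plates. Each compound was added at three doses, given as mM equivalents of three mass concentrations. Plates were incubated for 24, 48 or 72 h. The read-out was percent growth inhibition (GI).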

A549 [3] = experiment: Cytotoxicity against human A549 cells assessed as growth inhibition at 0.03 mM after 72 hrs by spectrophotometer using BrdU labeling; type: functional; conditions: A549, 72 h, read-out: GI
[4] = Cytotoxicity against human HSF cells assessed as growth inhibition at 0.17 mM after 72 hrs by spectrophotometer using BrdU labeling; type: cell-based; conditions: read-out: GI
[5] = Cytotoxicity against human HSF cells assessed as growth inhibition at 0.35 mM after 48 hrs by spectrophotometer using BrdU labeling; type: cell-based; conditions: read-out: GI
T47D [6] = experiment: Cytotoxicity against human T47D cells assessed as growth inhibition at 0.35 mM after 24 hrs by spectrophotometer using BrdU labeling; type: functional; conditions: read-out: GI; method in brief: as §1
[7] = Cytotoxicity against human HSF cells assessed as growth inhibition at 0.17 mM after 24 hrs by spectrophotometer using BrdU labeling; type: cell-based; conditions: read-out: GI
A549 [8] = experiment: Cytotoxicity against human A549 cells assessed as growth inhibition at 0.03 mM after 48 hrs by spectrophotometer using BrdU labeling; type: functional; conditions: A549, 48 h, read-out: GI
[9] = Cytotoxicity against human HSF cells assessed as growth inhibition at 0.03 mM after 24 hrs by spectrophotometer using BrdU labeling; type: cell-based; conditions: read-out: GI
[10] = Cytotoxicity against human HSF cells assessed as growth inhibition at 0.17 mM after 48 hrs by spectrophotometer using BrdU labeling; type: cell-based; conditions: read-out: GI
T47D [11] = experiment: Cytotoxicity against human T47D cells assessed as growth inhibition at 0.03 mM after 24 hrs by spectrophotometer using BrdU labeling; type: functional; conditions: read-out: GI
A549 [12] = experiment: Cytotoxicity against human A549 cells assessed as growth inhibition at 0.35 mM after 48 hrs by spectrophotometer using BrdU labeling; type: functional; conditions: A549, 48 h, read-out: GI
A549 [13] = experiment: Cytotoxicity against human A549 cells assessed as growth inhibition at 0.17 mM after 24 hrs by spectrophotometer using BrdU labeling; type: functional; conditions: A549, 24 h, read-out: GI
[14] = Cytotoxicity against human HSF cells assessed as growth inhibition at 0.03 mM after 72 hrs by spectrophotometer using BrdU labeling; type: cell-based; conditions: read-out: GI
[15] = Cytotoxicity against human HSF cells assessed as growth inhibition at 0.35 mM after 72 hrs by spectrophotometer using BrdU labeling; type: cell-based; conditions: read-out: GI
A549 [16] = experiment: Cytotoxicity against human A549 cells assessed as growth inhibition at 0.35 mM after 72 hrs by spectrophotometer using BrdU labeling; type: functional; conditions: A549, 72 h, read-out: GI
A549 [17] = experiment: Cytotoxicity against human A549 cells assessed as growth inhibition at 0.35 mM after 24 hrs by spectrophotometer using BrdU labeling; type: functional; conditions: A549, 24 h, read-out: GI
A549 [18] = experiment: Cytotoxicity against human A549 cells assessed as growth inhibition at 0.03 mM after 24 hrs by spectrophotometer using BrdU labeling; type: functional; conditions: A549, 24 h, read-out: GI
A549 [19] = experiment: Cytotoxicity against human A549 cells assessed as growth inhibition at 0.17 mM after 72 hrs by spectrophotometer using BrdU labeling; type: functional; conditions: A549, 72 h, read-out: GI
A549 [20] = experiment: Cytotoxicity against human A549 cells assessed as growth inhibition at 0.17 mM after 48 hrs by spectrophotometer using BrdU labeling; type: functional; conditions: A549, 48 h, read-out: GI
T47D [21] = experiment: Cytotoxicity against human T47D cells assessed as growth inhibition at 0.03 mM after 72 hrs by spectrophotometer using BrdU labeling; type: functional; conditions: read-out: GI
T47D [22] = experiment: Cytotoxicity against human T47D cells assessed as growth inhibition at 0.17 mM after 72 hrs by spectrophotometer using BrdU labeling; type: functional; conditions: read-out: GI; method in brief: as §1
T47D [23] = experiment: Cytotoxicity against human T47D cells assessed as growth inhibition at 0.35 mM after 48 hrs by spectrophotometer using BrdU labeling; type: functional; conditions: read-out: GI; method in brief: as §1
T47D [24] = experiment: Cytotoxicity against human T47D cells assessed as growth inhibition at 0.35 mM after 72 hrs by spectrophotometer using BrdU labeling; type: functional; conditions: read-out: GI; method in brief: as §1
T47D [25] = experiment: Cytotoxicity against human T47D cells assessed as growth inhibition at 0.17 mM after 24 hrs by spectrophotometer using BrdU labeling; type: functional; conditions: read-out: GI; method in brief: as §1
[26] = Cytotoxicity against human HSF cells assessed as growth inhibition at 0.35 mM after 24 hrs by spectrophotometer using BrdU labeling; type: cell-based; conditions: read-out: GI
[27] = Cytotoxicity against human HSF cells assessed as growth inhibition at 0.03 mM after 48 hrs by spectrophotometer using BrdU labeling; type: cell-based; conditions: read-out: GI

## CCSc1n[nH]c(/C=C\C(=O)Nc2cccc(C)c2)n1
T47D [1]
  inhibition of growth at 30 µM: 5%
T47D [2]
  inhibition of growth at 170 µM: 5%
A549 [3]
  inhibition of growth at 30 µM: 0%
[4]
  inhibition at 72 h, 170 µM: 50%
[5]
  inhibition at 48 h, 350 µM: 50%
T47D [6]
  inhibition of growth at 350 µM: 0%
[7]
  inhibition at 24 h, 170 µM: 50%
A549 [8]
  inhibition of growth at 30 µM: 5%
[9]
  inhibition at 24 h, 30 µM: 0%
[10]
  inhibition at 48 h, 170 µM: 50%
T47D [11]
  inhibition of growth at 30 µM: 0%
A549 [12]
  inhibition of growth at 350 µM: 50%
A549 [13]
  inhibition of growth at 170 µM: 50%
[14]
  inhibition at 72 h, 30 µM: 0%
[15]
  inhibition at 72 h, 350 µM: 50%
A549 [16]
  inhibition of growth at 350 µM: 50%
A549 [17]
  inhibition of growth at 350 µM: 50%
A549 [18]
  inhibition of growth at 30 µM: 20%
A549 [19]
  inhibition of growth at 170 µM: 25%
A549 [20]
  inhibition of growth at 170 µM: 50%
T47D [21]
  inhibition of growth at 30 µM: 5%
T47D [22]
  inhibition of growth at 170 µM: 25%
T47D [23]
  inhibition of growth at 350 µM: 0%
T47D [24]
  inhibition of growth at 350 µM: 25%
T47D [25]
  inhibition of growth at 170 µM: 5%
[26]
  inhibition at 24 h, 350 µM: 5%
[27]
  inhibition at 48 h, 30 µM: 0%
